# Sampled rows, rich in hits. Any-hit rate of the full collection: about 0.58%.
# TNF necrop inh – blocks TNF-alpha induced death of Jurkat FADD-/- cells. Jurkat FADD-/- TNF necroptosis rescue, ATP luminescence, 24 h; 0 = TNF only, 100 = no-TNF cells. 220,000 compounds, 0.068% hits. activation (protection from cell death), % at 10 µM;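 active = activation, meaning protection from cell death, of at least 50% relative to plate controls; inactive = activation below 50%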;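 note: necroptosis triggered by 40 ng/mL TNF-alpha added together with compound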
# Pf gamet viab – P. falciparum stage V gametocyte viability inhibition. P. falciparum stage V gametocytes, ATP luminescence, 24 h. inhibition, % at 10.9 µM. 150,000 compounds, 0.065% hits;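 active = inhibition above the mean plus 3 SD of compounds within the control limits, set per campaign, cut at about 38% in these data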
# zVAD death inh – blocks zVAD induced death of L929 cells; viability rescue, % at 10 µM; 220,000 compounds, 0.38% hits; L929 zVAD necroptosis rescue, ATP luminescence, 24 h; with zVAD 60 µM;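 active = activation, scaled between plate controls, above about 75%, limit read from the data; inactive = activation under that limit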
# Mdm2 ligase inh – blocks human Mdm2 ubiquitin ligase activity; Q00987; signal enhancement, % at 5 µM; cell-based MDM2 ubiquitination luciferase reporter, 2 h; 0 = plate control, 100 = twice control, blank-subtracted; AID 1230; 210,000 compounds, 0.11% hits;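 active = signal enhancement of 30% or more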;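 note: luminescence tracks abundance of the self-degrading MDM2-luciferase fusion protein; higher signal means inhibition of MDM2 E3 ligase activity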
# Target sequence (Q00987 whole entry, looked up, the tested form may be a part): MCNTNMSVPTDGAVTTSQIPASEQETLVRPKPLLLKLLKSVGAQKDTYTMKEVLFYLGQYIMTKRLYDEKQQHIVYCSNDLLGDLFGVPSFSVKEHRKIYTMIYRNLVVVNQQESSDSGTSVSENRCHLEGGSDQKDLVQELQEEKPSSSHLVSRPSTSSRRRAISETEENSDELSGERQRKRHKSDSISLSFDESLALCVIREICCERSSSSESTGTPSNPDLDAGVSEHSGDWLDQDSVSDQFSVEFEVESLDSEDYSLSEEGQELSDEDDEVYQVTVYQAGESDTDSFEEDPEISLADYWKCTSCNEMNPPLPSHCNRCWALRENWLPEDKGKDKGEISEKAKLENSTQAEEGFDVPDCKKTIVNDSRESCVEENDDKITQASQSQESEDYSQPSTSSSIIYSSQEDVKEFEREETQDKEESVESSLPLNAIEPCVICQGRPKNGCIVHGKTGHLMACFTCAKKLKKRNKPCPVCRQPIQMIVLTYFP
#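 Timing – 2 h compound exposure at 37 °C · Assay system – mammalian cells stably expressing self-ubiquitinating, self-degrading MDM2 E3–luciferase fusion · Amount – 2000 cells seeded into each well · Measure – % luminescence enhancement versus blank-corrected plate control mean · Measured by – SteadyLite luminescence, 15 min reagent step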
# Rad51 HR inh – Rad51 (human) homologous recombination inhibition | inhibition, % at 10 µM | 200,000 compounds, 0.085% hits | Q06609 | hRad51 DNA strand exchange, fluorescence dequenching;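 active = inhibition above 40% at the single screening dose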
#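 Material: Human Rad51 nucleoprotein filaments preassembled on unlabelled ssDNA | Also added: Labelled 47-mer dsDNA for strand exchange | Dosing: Single dose, 10 µM final compound | Schedule: 30-min compound preincubation and 15-min exchange, both room temperature | Technique: Fluorescence dequenching at 485/520 nm | Measure: Percent inhibition relative to plate controls and blanks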
# zVAD necrop conf – confirmed blocker of zVAD induced death in L929 cells; shares compounds with zVAD death inh; AID 463117; L929 zVAD-induced necroptosis rescue, ATP luminescence, 24 h; activation (protection from necroptosis), % at 10 µM; 760 compounds, 16% hits;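 active = mean protection from necroptosis of at least 50% over duplicate tests; inactive = mean protection below 50%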
# Numbers stand for hits; . = inactive; / = no result given.
SMILES,TNF necrop inh,Pf gamet viab,zVAD death inh,Mdm2 ligase inh,Rad51 HR inh,zVAD necrop conf
c1ccc(-c2csc3ncnc(NCc4ccccn4)c23)cc1,.,.,78,.,.,.
Cc1cccc(-n2cnc3cc([N+](=O)[O-])ccc32)c1,.,.,.,.,.,/
COc1cc(CNC(C)(C)CO)ccc1OCC(=O)Nc1ccc(Br)cc1,.,.,84,.,.,.
O=C1C2C3C=CC(C3)C2C(=O)N1c1ccc(-c2nc(-c3ccccc3)nc3ccccc23)cc1 (stereo not given),/,.,/,/,/,/
O=C(NCc1ccc(OC(F)(F)F)cc1)c1cccc2c1C(=O)c1ccc(N3CCCCC3)cc1S2(=O)=O,/,.,/,/,/,/
CCN(CC)S(=O)(=O)c1ccc2[nH]c(=O)cc(C(=O)Nc3cccc(C(C)=O)c3)c2c1,.,.,.,.,.,/
COc1ccc(CN2CCC(=O)N([C@H](CO)CC(C)C)CC2)cc1,/,.,/,/,/,/
Nc1ccc(-n2cnc3cc([N+](=O)[O-])ccc32)cc1,.,.,78,.,.,.
CCN(CC)c1ccc(N/C(N)=N/c2nc(C(F)(F)F)cc(=O)[nH]2)cc1,.,.,91,.,.,.
CCNC(=O)c1c(O)c2ccccc2[nH]c1=O,55,/,76,.,.,.
Clc1ccc(/C=N/Nc2ncnc3nc[nH]c23)cc1,.,.,78,.,.,.
CC(=O)c1cnc(Nc2ccc(C)cc2)s1,.,.,84,.,.,.
Fc1ccccc1NC(=S)N(CCCN1CCOCC1)Cc1cccnc1,.,.,.,.,.,/
Cc1ccc2c(c1)C1CN(C)CCC1N2C(=O)Nc1ccc(Cl)cc1 (stereo not given),.,/,82,.,.,.
Cc1cn(-c2cc(C(=O)Nc3ccc(C)c(NC(=O)C(=O)c4c[nH]c5ccccc45)c3)cc(C(F)(F)F)c2)cn1,.,/,77,.,.,71
COc1ccc(NC(=O)NC23CC4(C)CC(C)(CC(C)(C4)C2)C3)cc1,.,.,76,.,.,.
Oc1ccccc1N=Cc1c(O)ccc2ccccc12,.,/,84,.,.,.
O=C(CCl)c1ccc2[nH]c(=O)oc2c1,.,.,.,.,/,/
COc1ccc(CC(=O)Nc2nnc(C(C)C)s2)cc1,.,.,82,.,.,.
COc1ccc2c(c1)O[C@@H](c1cccc(C(F)(F)F)c1)[C@H](O)C2=O,.,/,.,/,/,/
CCCCc1c(O)cc(C)[nH]c1=O,.,/,.,.,.,/
COc1ccc(/C=N/Nc2ncc(Br)cn2)c(OC)c1,.,.,85,.,.,.
CN(C)C(=O)c1ccc(-c2nnc(NCc3ccccc3)c3ccccc23)cc1,.,/,75,.,.,.
C(#Cc1ccccc1)C[N+]1(CC#Cc2ccccc2)CCCC1,.,.,.,.,.,/
CCCCOc1ccc(-c2nnn(CC(=O)NCc3ccco3)n2)cc1,.,/,.,.,.,/
SMILES,TNF necrop inh,Pf gamet viab,zVAD death inh,Mdm2 ligase inh,Rad51 HR inh,zVAD necrop conf
CC(C)C(=O)Nc1cccc(C(=O)Nc2nccs2)c1,.,.,77,.,.,.
CCn1ccnc1CN(C)Cc1cn[nH]c1-c1ccc(OC)c(F)c1,.,.,.,.,/,/
COc1cc(CNCc2cc(OC)c(OC)c(OC)c2)cc(OC)c1,/,.,/,/,/,/
CCCC(=O)Nc1cccc(C(=O)Nc2nccs2)c1,.,/,98,.,.,.
Cc1nonc1C1CCCN1Cc1cn[nH]c1-c1ccc2c(c1)OCO2 (stereo not given),.,.,.,.,/,/
O=C(OCn1ncc(Cl)c(Cl)c1=O)c1cccc(C(F)(F)F)c1,.,/,99,.,.,.
Cc1cc(NO)c(C(C)C)cc1N=O,.,.,78,.,.,.
CC(=O)/C=C(\C)Nc1ccc(-c2cnc(-c3ccccc3)o2)cc1,.,.,96,.,.,.
COC(C(=O)Nc1ccc(S(=O)(=O)Nc2ccc(F)cc2)cc1)c1ccccc1 (stereo not given),.,.,.,.,.,/
Cc1cc(Cl)ccc1NC(=S)NC1CCCC1,/,.,/,/,/,/
COc1ccc(C(=O)NNC(=O)Nc2ccc(Cl)cc2)cc1,.,.,81,.,.,.
[N-]=[N+]=NCC/C=C\C1NS(=O)(=O)OCC1O (stereo not given),/,.,/,/,/,/
CC1=C(C(=O)OC(C)C)C(c2ccc3c(c2)OCO3)NC(=O)N1 (stereo not given),/,.,/,/,/,/
COc1ccc(NC(=O)Nc2nnc(C(C)C)s2)cc1,.,/,95,.,.,.
CCC(C)c1ccc(OCC(=O)Nc2ccc3[nH]c(=O)[nH]c3c2)cc1 (stereo not given),.,/,78,.,.,.
Cc1ccc(O)c(NC(=O)C2CC(c3cccc(Br)c3)=NO2)c1 (stereo not given),/,.,/,/,/,/
O=Cc1cc(N=Nc2ccccc2Cl)ccc1O,.,.,.,.,.,/
O=c1[nH]c2ccccc2nc1-c1ccc(Cl)cc1,.,.,76,/,.,.
COC(=O)c1c(C)cc(O)c(C=O)c1O,/,/,/,/,.,/
CN(C)c1cccc(C(=O)OC(C(=O)Nc2ccc([N+](=O)[O-])cc2Br)c2ccccc2)c1 (stereo not given),.,.,.,.,.,/
c1ccc(Nc2nc3ccccc3[nH]2)nc1,.,.,75,.,.,.
O=c1oc(-c2ccc(Br)cc2)nc2ccccc12,/,.,/,/,/,/
Nc1ccc(Nc2nc3ccccc3[nH]2)cc1,/,.,/,/,/,/
COc1ccc(-n2cnc3cc([N+](=O)[O-])ccc32)cc1,.,/,79,.,.,.
Cc1ccc(C(=O)Nc2cccc(C(F)(F)F)c2)cc1NC(=O)c1c[nH]c2cc(C(F)(F)F)ccc2c1=O,/,.,/,/,/,/
SMILES,TNF necrop inh,Pf gamet viab,zVAD death inh,Mdm2 ligase inh,Rad51 HR inh,zVAD necrop conf
O=C(NC(=S)N1CCN(c2ccccn2)CC1)c1ccco1,.,.,.,.,.,/
CC(C)(C)NC(=O)CN(Cc1ccc2c(c1)OCO2)C(=O)CNC(=O)c1cccs1,.,/,.,.,.,/
COc1ccc(-n2cnc3cc(NS(=O)(=O)c4ccc(C)cc4)ccc32)cc1,.,/,85,.,.,.
c1ccc(CN=C2NN=C(c3ccccc3)CS2)cc1,.,.,.,.,.,/
CCC(=O)Nc1cccc(C(=O)Nc2nccs2)c1,.,.,86,.,.,.
O=C(NC12CC3CC(CC(C3)C1)C2)c1ccc(-c2ccc(Br)cc2)o1,.,.,80,.,.,.
CCN(CC)C(=O)c1[nH]cnc1C(=O)Nc1ccc(C)cc1,/,.,/,/,/,/
N#Cc1c(N)n[nH]c1-c1cc2c([nH]1)CCCC2,.,.,88,.,.,.
COc1ccc(-c2oc3ncnc(NCCCN4CCOCC4)c3c2-c2ccc(OC)cc2)cc1,.,.,77,.,.,.
CCN1C[C@@H]2[C@@H]3C(=O)N(Cc4ccccc4)C(=O)[C@@H]3[C@](C)(C1=O)N2C(=O)c1ccc(Cl)cc1,/,.,/,/,/,/
CCN(CC)CCOc1c(Br)ccc2c1sc1nc3n(c(=O)c12)CCC3,.,/,81,.,.,.

# Screens: PubChem, several laboratories
